Published values from different studies.
Protocols differ between the studies behind these lines.
Target: Serine/threonine-protein kinase ICK (CILK1, Homo sapiens, UniProt Q9UPZ9)
Residues used in one study (Q9UPZ9 1-632): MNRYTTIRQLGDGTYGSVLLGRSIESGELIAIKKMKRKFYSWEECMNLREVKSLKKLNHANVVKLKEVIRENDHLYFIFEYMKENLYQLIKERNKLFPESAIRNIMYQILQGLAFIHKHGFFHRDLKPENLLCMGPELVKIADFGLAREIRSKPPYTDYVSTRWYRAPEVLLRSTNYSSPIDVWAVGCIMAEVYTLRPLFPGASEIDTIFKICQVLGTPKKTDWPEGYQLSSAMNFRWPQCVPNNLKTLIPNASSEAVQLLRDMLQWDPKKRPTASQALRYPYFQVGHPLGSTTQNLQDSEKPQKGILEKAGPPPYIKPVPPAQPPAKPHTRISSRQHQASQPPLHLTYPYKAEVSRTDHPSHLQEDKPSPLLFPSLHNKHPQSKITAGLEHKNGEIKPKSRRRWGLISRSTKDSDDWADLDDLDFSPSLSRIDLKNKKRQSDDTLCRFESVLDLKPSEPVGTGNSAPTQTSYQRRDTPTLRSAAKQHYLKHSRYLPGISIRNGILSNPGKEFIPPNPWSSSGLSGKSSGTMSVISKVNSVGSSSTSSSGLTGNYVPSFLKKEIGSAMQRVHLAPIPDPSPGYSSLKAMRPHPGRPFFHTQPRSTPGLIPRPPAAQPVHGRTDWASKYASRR

With Cc1ccc(C(=O)Nc2ccc(CN3CCN(C)CC3)c(C(F)(F)F)c2)cc1C#Cc1cnc2cccnn12 the remaining activity was 96% (enzyme activity; 23.5 nM).
CO[C@@H](C)c1c(Nc2ccc([C@H](N(C)C(=O)C3CCS(=O)(=O)CC3)C(F)(F)F)cc2)cnc2cc(Cl)nn12 gave a remaining binding of 70% (cell-free assay; competition with immobilised ligand; 1 µM).
The remaining activity of Cc1sc(C(=O)NC2COC2)cc1-n1cc(NC(=O)Nc2c(F)cccc2Cl)cn1 is reported as 100% (enzyme activity; inhibitor; 10 µM).
For CC(C)(O)[C@H]1CC[C@H](Nc2ccc3ncc(-c4cccc(C(F)(F)F)c4)n3n2)CC1, the remaining activity was 86% (enzyme activity; inhibitor; 1 µM).
For Cc1ccc(C(=O)NCc2ccsc2)cc1C#Cc1cn(C(C)C)c2ncnc(N)c12, the activity vs control was 103% (enzyme activity; inhibitor; 1 µM).
Nc1ncnc2occ(-c3ccc(NC(=O)Nc4cc(C(F)(F)F)ccc4F)cc3)c12 gave a remaining signal of 12% (cell-free assay; 20 µM).
O=C(Nc1cnn(-c2csc(C(=O)NC3COC3)c2)c1)Nc1c(F)cccc1Cl gave a remaining activity of 96.6% (enzyme activity; inhibitor; 5 µM).
The remaining binding of O=C1NC(c2ccccn2)Sc2ccccc21 (stereo not drawn) is reported as 86% (cell-free assay; competition with immobilised ligand; 1 µM).
With CN1CC(Oc2cnc(C#N)cc2-c2ccn3nc(NC(=O)C4CC4)cc3c2)C1 the inhibition was -20% (enzyme activity; inhibitor; 1 µM).
